ChEMBL document CHEMBL1147851, “Novel class of arylpiperazines containing N-acylated amino acids: their synthesis, 5-HT1A, 5-HT2A receptor affinity, and in vivo pharmacological evaluation” (Bioorg Med Chem, 2007)
pKi: −log10 of the molar value. Activity calls are given as the source filed them. No cut-off for these calls is given here.

Assays:
Mus musculus [1] = test: Anxiolytic-like activity in Swiss Albino mouse at 2.5 mg/kg by four plate test; format: functional
In short: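 Male Albino Swiss mice (24–28 g), each used once, 10 per dose group. Dosing ip at 10 mL/kg, 30 or 60 min before testing depending on agent; tested compounds given as suspensions in 1% aqueous Tween 80. Four-metal-plate floor; 15 s exploration, then each plate-to-plate crossing shocked (120 V, 0.5 s), no new shock for 3 s if still running. Punished crossings counted over 60 s; one-way ANOVA, Dunnett's test.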

Mus musculus [2] = test: Anxiolytic-like activity in Swiss Albino mouse at 5 mg/kg by four plate test; format: functional
In short: (§1)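 Four-plate test in male Albino Swiss mice, dosed ip 30 or 60 min before testing. After 15 s of exploration, each plate-to-plate crossing triggered a 0.5 s, 120 V floor shock, with no new shock for the next 3 s. Punished crossings were counted over 60 s. n = 10 per group; ANOVA with Dunnett's test.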

Mus musculus [3] = species on record: Mus musculus; test: Decrease in body temperature in Albino Swiss mouse
[4] = molecular target: 5-hydroxytryptamine receptor 2A (Rattus norvegicus, UniProt P14842); test: Displacement of [3H]ketanserin from serotonin 5HT2A receptor in rat brain cortex; format: tissue-based
5-hydroxytryptamine receptor 2A, sequence (P14842 whole entry): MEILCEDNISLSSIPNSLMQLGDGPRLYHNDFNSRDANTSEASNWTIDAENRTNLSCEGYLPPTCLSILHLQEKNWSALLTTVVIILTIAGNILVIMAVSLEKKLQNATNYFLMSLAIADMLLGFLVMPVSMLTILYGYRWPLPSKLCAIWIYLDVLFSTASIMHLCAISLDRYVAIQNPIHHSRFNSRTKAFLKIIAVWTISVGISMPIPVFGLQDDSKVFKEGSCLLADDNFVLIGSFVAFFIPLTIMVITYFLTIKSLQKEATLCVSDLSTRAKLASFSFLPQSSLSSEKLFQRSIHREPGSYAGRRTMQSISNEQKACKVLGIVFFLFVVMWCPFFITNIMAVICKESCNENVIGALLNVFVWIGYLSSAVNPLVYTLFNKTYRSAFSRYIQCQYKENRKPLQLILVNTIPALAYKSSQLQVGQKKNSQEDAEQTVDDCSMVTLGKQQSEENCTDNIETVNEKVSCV
In short: (§2)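 Full competition binding with 8–10 drug concentrations (10^-10–10^-3 M), each in triplicate. Ki was derived from at least three experiments.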

[5] = molecular target: T1, 5-hydroxytryptamine receptor 1A (Rattus norvegicus, UniProt P19327); test: Displacement of [3H]8-OH-DPAT from serotonin 5HT1A receptor in rat brain hippocampus; format: tissue-based; in short: as §2
T1 sequence (P19327 whole entry): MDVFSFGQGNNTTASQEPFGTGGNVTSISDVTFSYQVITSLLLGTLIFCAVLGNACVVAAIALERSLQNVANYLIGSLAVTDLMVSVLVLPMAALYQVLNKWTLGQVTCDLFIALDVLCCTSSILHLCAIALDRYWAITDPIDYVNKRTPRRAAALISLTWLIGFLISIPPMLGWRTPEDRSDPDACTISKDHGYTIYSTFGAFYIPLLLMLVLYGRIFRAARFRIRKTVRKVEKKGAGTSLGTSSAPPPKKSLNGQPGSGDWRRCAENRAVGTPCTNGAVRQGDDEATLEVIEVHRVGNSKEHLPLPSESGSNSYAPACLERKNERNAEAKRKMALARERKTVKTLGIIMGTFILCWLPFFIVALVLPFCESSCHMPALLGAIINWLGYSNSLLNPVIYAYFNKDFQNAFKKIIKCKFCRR

D(2) dopamine receptor = D(2) dopamine receptor (Rattus norvegicus, UniProt P61169); test: Displacement of [3H]spiperone from dopaminergic D2 receptor in rat striatal membrane; format: cell membranes, Striatum
D(2) dopamine receptor, sequence (P61169 whole entry): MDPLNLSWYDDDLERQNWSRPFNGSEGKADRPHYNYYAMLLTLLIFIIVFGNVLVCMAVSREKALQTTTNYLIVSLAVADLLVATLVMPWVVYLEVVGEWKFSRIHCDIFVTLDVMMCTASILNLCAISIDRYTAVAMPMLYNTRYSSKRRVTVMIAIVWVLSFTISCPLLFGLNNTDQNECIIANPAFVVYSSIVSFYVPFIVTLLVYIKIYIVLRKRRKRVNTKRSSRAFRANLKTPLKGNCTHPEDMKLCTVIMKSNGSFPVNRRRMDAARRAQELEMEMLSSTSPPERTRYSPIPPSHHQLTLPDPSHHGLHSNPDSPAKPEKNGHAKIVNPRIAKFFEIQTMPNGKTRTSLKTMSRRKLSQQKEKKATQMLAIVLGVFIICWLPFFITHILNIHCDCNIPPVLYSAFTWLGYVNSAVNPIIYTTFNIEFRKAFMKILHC
In short: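 Rat striatal membranes incubated with [3H]spiperone, with 50 nM ketanserin added to block 5-HT2A sites. Nonspecific binding was defined with 5 μM (±)-butaclamol. Incubation 30 min at 37 °C, stopped by vacuum filtration, washed with 50 mM potassium phosphate pH 7.4, counted by liquid scintillation. Estimated Ki (Cheng–Prusoff) came from two concentrations (0.1, 1 μM) in triplicate, three experiments.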

[6] = molecular target: T2, 5-hydroxytryptamine receptor 1A (Mus musculus) (UniProt Q64264); test: Antagonist activity at 5-HT1A receptor in Swiss Albino mouse assessed as decrease in 8-OH-DPAT induced body temperature; format: functional
T2 sequence (whole entry): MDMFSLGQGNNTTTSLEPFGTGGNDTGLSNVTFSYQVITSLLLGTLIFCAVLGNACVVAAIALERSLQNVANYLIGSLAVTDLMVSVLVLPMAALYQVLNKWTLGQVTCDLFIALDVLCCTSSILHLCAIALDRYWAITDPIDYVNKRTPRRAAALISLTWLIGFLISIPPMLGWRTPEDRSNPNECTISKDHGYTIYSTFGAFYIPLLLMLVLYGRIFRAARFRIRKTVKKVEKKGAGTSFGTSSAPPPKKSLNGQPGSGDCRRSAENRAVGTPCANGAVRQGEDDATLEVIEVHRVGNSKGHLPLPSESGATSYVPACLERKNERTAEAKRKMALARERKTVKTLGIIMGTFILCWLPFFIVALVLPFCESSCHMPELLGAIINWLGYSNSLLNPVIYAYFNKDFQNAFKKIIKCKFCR
In short: (§3)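 Male Albino Swiss mice. 8-OH-DPAT 5 mg/kg sc induced hypothermia. Test agents were suspended in 1% aqueous Tween 80 and given ip 45 min before 8-OH-DPAT. Rectal temperature was taken 15, 30, 45 and 60 min after 8-OH-DPAT and expressed as change (Δt) from basal temperature. Six to ten animals per dose.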

Mus musculus [7] = test: Anxiolytic-like activity in Swiss Albino mouse at 10 mg/kg by four plate test; format: functional; in short: as §1
Mus musculus [8] = test: Anxiolytic-like activity in Swiss Albino mouse at 20 mg/kg by four plate test; format: functional; in short: as §1
Mus musculus [9] = species on record: Mus musculus; test: Decrease in body temperature in C57BL/6J mouse; format: functional, organism-based
Mus musculus [10] = species on record: Mus musculus; test: Effect on body temperature in Swiss Albino mouse; format: functional, organism-based
In short: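 Male Albino Swiss mice received the agent alone ip as a suspension in 1% aqueous Tween 80. Rectal body temperature was read at 30, 60, 90 and 120 min after dosing and expressed as Δt from the basal value taken at the start. Six to ten animals per dose.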

Mus musculus [11] = test: Antidepressant-like activity in C57BL/6J mouse at 5 mg/kg by tail suspension test; format: functional
Mus musculus [12] = test: Antidepressant-like activity in Swiss Albino mouse at 2.5 mg/kg by forced swimming test; format: functional
In short: (§4)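 Porsolt forced swim in male Albino Swiss mice, agents given ip (1% Tween 80 suspension) 30 min beforehand. Mice were placed in a cylinder 10 cm wide holding 6 cm of water at 23–25 °C for 6 min. Floating immobility was timed over the last 4 min. n = 9-10 per group; ANOVA with Dunnett's test.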

[13] = molecular target: T2, 5-hydroxytryptamine receptor 1A (Mus musculus); test: Activity at 5HT1A receptor in Swiss Albino mouse assessed as decrease in 8-OH-DPAT induced body temperature; format: functional; conditions: filed as agonist; in short: as §3
Mus musculus [14] = test: Antidepressant-like activity in C57BL/6J mouse at 20 mg/kg by tail suspension test; format: functional
In short: (§5)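 Tail suspension in male C57BL/6J mice (22–23 g), dosed ip in 1% Tween 80 suspension 30 min before the test. Each mouse hung by adhesive tape about 1 cm from the tail tip, 75 cm above the floor. Total immobility, meaning no limb or body movement except breathing, was scored manually over 6 min. n = 9-10 per group; one-way ANOVA then Dunnett's test.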

Mus musculus [15] = test: Antidepressant-like activity in Swiss Albino mouse at 5 mg/kg by forced swimming test; format: functional; in short: as §4
Mus musculus [16] = test: Antidepressant-like activity in C57BL/6J mouse at 10 mg/kg by tail suspension test; format: functional; in short: as §5
Mus musculus [17] = species on record: Mus musculus; test: Reduction in spontaneous locomotor activity in Swiss Albino mouse; format: functional, organism-based
In short: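 Male Albino Swiss mice dosed ip were placed singly in photoresistor actometers (24 cm diameter, two light beams). Beam crossings were counted over the first 6 min and over a 30-min session. ANOVA with Dunnett's test.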

Mus musculus [18] = test: Antidepressant-like activity in Swiss Albino mouse at 20 mg/kg by forced swimming test; format: functional; in short: as §4
Mus musculus [19] = test: Antidepressant-like activity in Swiss Albino mouse at 10 mg/kg by forced swimming test; format: functional; in short: as §4

| SMILES | Activity (Mus musculus [2]) | pKi [4] | pKi [5] | pKi (D(2) dopamine receptor) | further results |
| --- | --- | --- | --- | --- | --- |
| CN1C(=O)CN=C(c2ccccc2)c2cc(Cl)ccc21 [DIAZEPAM] | 6.7 | – | – | – | Activity (Mus musculus [1]): 6.8 |
| COc1ccccc1N1CCN(CCCCN2C(=O)C[C@H](NC(=O)C34CC5CC(CC(C5)C3)C4)C2=O)CC1 | – | 6.76 | 8.40 | 5.75 | Activity (Mus musculus [3]): Active |
| O=C(N[C@H]1CC(=O)N(CCCCN2CCN(c3cccc(Cl)c3)CC2)C1=O)C1CCCC1 | – | 7.33 | 7.55 | 4.90 | Activity (Mus musculus [3]): Active |
| O=C1C[C@H](NC(=O)C23CC4CC(CC(C4)C2)C3)C(=O)N1CCCCN1CCN(c2cccc(Cl)c2)CC1 | 4.6 | 7.60 | 7.33 | 4.67 | Activity [6]: Active; Activity (Mus musculus [7]): 5.1; Activity (Mus musculus [8]): 5.6 |
| O=C1CCC(=O)N1CCCCN1CCN(c2cccc(Cl)c2)CC1 | – | 6.92 | 7.49 | 5.11 | – |
| COc1ccccc1N1CCN(CCCCNC(=O)[C@@H]2CCCN2C(=O)C2CCCCC2)CC1 | – | 6.00 | 7.72 | 5.44 | Activity (Mus musculus [9]): Active |
| O=C(N[C@H]1CC(=O)N(CCCCN2CCN(c3cccc(Cl)c3)CC2)C1=O)C1CCCCC1 | – | 8.19 | 7.59 | 5.67 | Activity (Mus musculus [10]): inactive |
| COc1ccccc1N1CCN(CCCCN2C(=O)C[C@H](NC(=O)CC3CC4CCC3C4)C2=O)CC1 (stereo not given in full) | – | 7.33 | 8.05 | 6.06 | Activity (Mus musculus [3]): Active |
| COc1ccccc1N1CCN(CCCCN2C(=O)CCC2=O)CC1 | – | 5.82 | – | 6.31 | – |
| COc1ccccc1N1CCN(CCCCN2C(=O)C[C@H](NC(=O)C3CCCCC3)C2=O)CC1 | 6.6 | 6.74 | 7.72 | 5.68 | Activity (Mus musculus [11]): 147.9 s; Activity (Mus musculus [12]): 131.6 s; Activity [13]: Agonist; Activity (Mus musculus [14]): 116.1 s; Activity (Mus musculus [15]): 110 s; Activity (Mus musculus [16]): 129.1 s; Activity (Mus musculus [1]): 4.7; Activity (Mus musculus [17]): inactive; Activity (Mus musculus [7]): 7; Activity (Mus musculus [18]): 128.1 s; Activity (Mus musculus [19]): 102 s; Activity (Mus musculus [8]): 7.5 |
| O=C(CC1CC2CCC1C2)N[C@H]1CC(=O)N(CCCCN2CCN(c3cccc(Cl)c3)CC2)C1=O (stereo not given in full) | – | 8.38 | 7.68 | 6.11 | Activity (Mus musculus [10]): inactive |
| CN(C)CCCN1c2ccccc2CCc2ccccc21 [IMIPRAMINE] | – | – | – | – | Activity (Mus musculus [11]): 147.4 s; Activity (Mus musculus [14]): 90.2 s; Activity (Mus musculus [16]): 102.5 s; Activity (Mus musculus [18]): 107.8 s; Activity (Mus musculus [19]): 149.1 s |
| COc1ccccc1N1CCN(CCCCN2C(=O)C[C@H](NC(=O)C3CCCC3)C2=O)CC1 | 3.4 | 6.32 | 7.64 | 6.04 | Activity [13]: Agonist; Activity (Mus musculus [15]): 133.4 s; Activity (Mus musculus [17]): Active; Activity (Mus musculus [7]): 5.2; Activity (Mus musculus [18]): 103 s; Activity (Mus musculus [19]): 123.3 s; Activity (Mus musculus [8]): 6 |
